Source: ChEMBL document CHEMBL1157819, “Almiramides A-C: discovery and development of a new class of leishmaniasis lead compounds” (J Med Chem, 2010)
pIC50: −log10 of the molar value. In brackets after ≈: the same amount, converted by molar mass. Activity calls are given as the source filed them. The rule behind the calls is not given here. Non-standard residues stand in square brackets, D forms with d. Residues, ends and D or L forms follow the SMILES beside them. *: point of attachment. Octanoyl(2R-Me,7,8-dehydro) = C=CCCCC[C@@H](C)C(=O)*; Oct7ynoyl(2R-Me) = C#CCCCC[C@@H](C)C(=O)*; NMeY = CN[C@@H](Cc1ccc(O)cc1)C(=O)O; NMeF = CN[C@@H](Cc1ccccc1)C(=O)O; X1 = CC(=O)CCCC[C@@H](C)C(=O)*; Oct(7)enoyl = C=CCCCCCC(=O)*; Oct(7)ynoyl = C#CCCCCCC(=O)*; NMeV = CN[C@H](C(=O)O)C(C)C; X5 = C#CCCCCC(C)CC(C)C(=O)*; Hept6ynoyl = C#CCCCCC(=O)*; X3 = CCCCCC[C@@H](C)C(=O)*; X6 = C#CCCCC[C@H](C)C(=O)*; NMeA = CN[C@@H](C)C(=O)O; X4 = C=CCCCCC(=O)*; X2 = C=CCCCC(=O)*

Legend:
[1] = Selectivity index, ratio of IC50 for african green monkey Vero cells to IC50 for Leishmania donovani; assay type: toxicity, cell-based; details: read-out: Ratio IC50
Leishmania donovani [2] = assay: Antileishmanial activity against Leishmania donovani by DNA fluorescence assay; assay type: functional, organism-based
Vero = assay: Cytotoxicity against african green monkey Vero cells by MTT assay; assay type: cell-based; details: Chlorocebus sabaeus
Method in brief: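 Green monkey Vero kidney cells; cell proliferation read by MTT.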

Leishmania donovani [3] = assay: Antileishmanial activity against Leishmania donovani at 10 ug/mL by DNA fluorescence assay; assay type: functional, organism-based
Method in brief: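 Leishmania donovani; parasite growth read by parasite DNA fluorescence, with amphotericin B as positive control.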

Plasmodium falciparum = assay: Antimalarial activity against chloroquine-resistant Plasmodium falciparum W2 at 13.5 uM after 48 hrs by fluorometric method; assay type: functional, organism-based
Trypanosoma cruzi [4] = assay: Antitrypanosomal activity against Trypanosoma cruzi Tulahuen infected in mouse 3T3 cells assessed as beta-galactosidase activity at 13.5 uM after 7 days by chagas bioassay; assay type: functional, organism-based; details: NIH3T3
Leishmania donovani [5] = assay: Antileishmanial activity against Leishmania donovani at 13.4 uM by DNA fluorescence assay; assay type: functional, organism-based
Trypanosoma cruzi [6] = assay: Antitrypanosomal activity against Trypanosoma cruzi Tulahuen infected in mouse 3T3 cells assessed as beta-galactosidase activity after 7 days by chagas bioassay; details: NIH3T3, 168 h

Row | SMILES | selectivity ratio [1] | pIC50 (Leishmania donovani [2]) | pIC50 (Vero) | IC50 (Leishmania donovani [2]) [µg/mL] | also measured
1 | C=CCCCC(=O)N(C)[C@H](C(=O)N(C)[C@H](C(=O)N(C)[C@H](C(=O)N(C)[C@@H](C)C(=O)N(C)[C@@H](Cc1ccccc1)C(=O)N(C)C)C(C)C)C(C)C)C(C)C (X2-[NMeV][NMeV][NMeV][NMeA][NMeF]-NMe2) | 13.9 | 5.17 | 4.03 | – | –
2 | C#CCCCC[C@@H](C)C(=O)N(C)[C@H](C(=O)N(C)[C@H](C(=O)N(C)[C@H](C(=O)N(C)[C@@H](C)C(=O)N(C)[C@@H](Cc1ccccc1)C(N)=O)C(C)C)C(C)C)C(C)C [MONOMETHYLALMIRAMIDE B] ({Oct7ynoyl(2R-Me)}-[NMeV][NMeV][NMeV][NMeA][NMeF]-NH2) | – | 5.80 | – | – | –
3 | C#CCCCCC(=O)N(C)[C@H](C(=O)N(C)[C@H](C(=O)N(C)[C@H](C(=O)N(C)[C@@H](C)C(=O)N(C)[C@@H](Cc1ccccc1)C(=O)OC)C(C)C)C(C)C)C(C)C (Hept6ynoyl-[NMeV][NMeV][NMeV][NMeA][NMeF]-OMe) | – | < 4.85 | 4.38 | – | –
4 | C#CCCCC[C@H](C)C(=O)N(C)[C@@H](Cc1ccccc1)C(=O)N[C@@H](C)C(=O)N(C)[C@@H](C)C(=O)N(C)[C@@H](Cc1ccc(OC)cc1)C(N)=O (X6-[NMeF]A[NMeA][NMeY](Me)-NH2) | – | – | – | – | Activity (Leishmania donovani [3]): inactive
5 | C#CCCCCC(=O)N(C)[C@H](C(=O)N(C)[C@H](C(=O)N(C)[C@H](C(=O)N(C)[C@@H](C)C(=O)N(C)[C@@H](Cc1ccccc1)C(=O)N(C)C)C(C)C)C(C)C)C(C)C (Hept6ynoyl-[NMeV][NMeV][NMeV][NMeA][NMeF]-NMe2) | 50.2 | 5.51 | 3.81 | – | –
6 | C=CCCCCCC(=O)N(C)[C@H](C(=O)N(C)[C@H](C(=O)N(C)[C@H](C(=O)N(C)[C@@H](C)C(=O)N(C)[C@@H](Cc1ccccc1)C(=O)OC)C(C)C)C(C)C)C(C)C ({Oct(7)enoyl}-[NMeV][NMeV][NMeV][NMeA][NMeF]-OMe) | – | < 4.85 | 4.73 | – | –
7 | CC(=O)CCCC[C@@H](C)C(=O)N(C)[C@H](C(=O)N(C)[C@H](C(=O)N[C@H](C(=O)N(C)[C@@H](C)C(=O)N(C)[C@@H](Cc1ccccc1)C(N)=O)C(C)C)C(C)C)C(C)C [ALMIRAMIDE A] (X1-[NMeV][NMeV]V[NMeA][NMeF]-NH2) | – | < 4.87 | 3.95 | – | Activity (Plasmodium falciparum): inactive; Activity (Trypanosoma cruzi [4]): inactive
8 | C#CCCCC[C@@H](C)C(=O)N(C)[C@H](C(=O)N(C)[C@H](C(=O)N(C)[C@H](C(=O)N(C)[C@@H](C)C(=O)N(C)[C@@H](Cc1ccccc1)C(=O)N(C)C)C(C)C)C(C)C)C(C)C [PERMETHYLALMIRAMIDE B] ({Oct7ynoyl(2R-Me)}-[NMeV][NMeV][NMeV][NMeA][NMeF]-NMe2) | – | 5.64 | – | – | –
9 | C#CCCCC[C@@H](C)C(=O)N(C)[C@H](C(=O)N(C)[C@H](C(=O)N[C@H](C(=O)N(C)[C@@H](C)C(=O)N(C)[C@@H](Cc1ccccc1)C(N)=O)C(C)C)C(C)C)C(C)C [ALMIRAMIDE B] ({Oct7ynoyl(2R-Me)}-[NMeV][NMeV]V[NMeA][NMeF]-NH2) | 21.8 | 5.62 | 4.28 | – | Activity (Plasmodium falciparum): inactive; Activity (Trypanosoma cruzi [4]): inactive
10 | C=CCCCCC(=O)N(C)[C@H](C(=O)N(C)[C@H](C(=O)N(C)[C@H](C(=O)N(C)[C@@H](C)C(=O)N(C)[C@@H](Cc1ccccc1)C(=O)OC)C(C)C)C(C)C)C(C)C (X4-[NMeV][NMeV][NMeV][NMeA][NMeF]-OMe) | – | < 4.85 | 4.61 | – | –
11 | C#CCCCCCC(=O)N(C)[C@H](C(=O)N(C)[C@H](C(=O)N(C)[C@H](C(=O)N(C)[C@@H](C)C(=O)N(C)[C@@H](Cc1ccccc1)C(=O)O)C(C)C)C(C)C)C(C)C ({Oct(7)ynoyl}-[NMeV][NMeV][NMeV][NMeA][NMeF]-OH) | – | < 4.85 | < 4.16 | – | –
12 | C#CCCCCCC(=O)N(C)[C@H](C(=O)N(C)[C@H](C(=O)N(C)[C@H](C(=O)N(C)[C@@H](C)C(=O)N(C)[C@@H](Cc1ccccc1)C(=O)OC)C(C)C)C(C)C)C(C)C ({Oct(7)ynoyl}-[NMeV][NMeV][NMeV][NMeA][NMeF]-OMe) | – | < 4.85 | 4.57 | – | –
13 | CCCCCC[C@@H](C)C(=O)N(C)[C@H](C(=O)N(C)[C@H](C(=O)N[C@H](C(=O)N(C)[C@@H](C)C(=O)N(C)[C@@H](Cc1ccccc1)C(N)=O)C(C)C)C(C)C)C(C)C [TETRAHYDROALMIRAMIDE B] (X3-[NMeV][NMeV]V[NMeA][NMeF]-NH2) | – | < 4.86 | – | – | Activity (Leishmania donovani [5]): inactive
14 | C#CCCCCCC(=O)N(C)[C@H](C(=O)N(C)[C@H](C(=O)N(C)[C@H](C(=O)N(C)[C@@H](C)C(=O)N(C)[C@@H](Cc1ccccc1)C(=O)N(C)C)C(C)C)C(C)C)C(C)C ({Oct(7)ynoyl}-[NMeV][NMeV][NMeV][NMeA][NMeF]-NMe2) | 27 | 5.23 | 3.80 | – | –
15 | CCCCCCCCCCCCCCCCOP(=O)([O-])OCC[N+](C)(C)C [MILTEFOSINE] | – | 6.30 | – | – | –
16 | C#CCCCCC(C)CC(C)C(=O)N(C)[C@@H](Cc1ccccc1)C(=O)N[C@@H](C)C(=O)N(C)[C@@H](C)C(=O)N(C)[C@@H](Cc1ccc(OC)cc1)C(N)=O (stereo not given in full) (X5-[NMeF]A[NMeA][NMeY](Me)-NH2) | – | – | – | – | Activity (Leishmania donovani [3]): inactive
17 | C=CCCCCCC(=O)N(C)[C@H](C(=O)N(C)[C@H](C(=O)N(C)[C@H](C(=O)N(C)[C@@H](C)C(=O)N(C)[C@@H](Cc1ccccc1)C(=O)O)C(C)C)C(C)C)C(C)C ({Oct(7)enoyl}-[NMeV][NMeV][NMeV][NMeA][NMeF]-OH) | 46.9 | 5.39 | 3.72 | – | –
18 | C=CCCCC[C@@H](C)C(=O)N(C)[C@H](C(=O)N(C)[C@H](C(=O)N[C@H](C(=O)N(C)[C@@H](C)C(=O)N(C)[C@@H](Cc1ccccc1)C(N)=O)C(C)C)C(C)C)C(C)C [ALMIRAMIDE C] ({Octanoyl(2R-Me,7,8-dehydro)}-[NMeV][NMeV]V[NMeA][NMeF]-NH2) | 17.4 | 5.72 | 4.48 | – | Activity (Plasmodium falciparum): inactive; Activity (Trypanosoma cruzi [4]): inactive
19 | C#CCCCCC(=O)N(C)[C@H](C(=O)N(C)[C@H](C(=O)N(C)[C@H](C(=O)N(C)[C@@H](C)C(=O)N(C)[C@@H](Cc1ccccc1)C(=O)O)C(C)C)C(C)C)C(C)C (Hept6ynoyl-[NMeV][NMeV][NMeV][NMeA][NMeF]-OH) | 50.2 | 5.25 | 3.55 | – | –
20 | C#CCCCC[C@H](C)C(=O)N(C)[C@H](C(=O)N(C)[C@H](C(=O)N(C)[C@H](C(=O)N(C)[C@@H](Cc1ccccc1)C(N)=O)C(C)C)C(C)C)C(C)C (X6-[NMeV][NMeV][NMeV][NMeF]-NH2) | – | – | – | – | Activity (Leishmania donovani [3]): inactive
21 | C=CCCCCC(=O)N(C)[C@H](C(=O)N(C)[C@H](C(=O)N(C)[C@H](C(=O)N(C)[C@@H](C)C(=O)N(C)[C@@H](Cc1ccccc1)C(=O)N(C)C)C(C)C)C(C)C)C(C)C (X4-[NMeV][NMeV][NMeV][NMeA][NMeF]-NMe2) | 8.8 | 5.57 | 4.86 | – | –
22 | C#CCCCC[C@H](C)C(=O)N(C)[C@H](C(=O)N(C)[C@H](C(=O)N(C)[C@H](C(=O)N(C)[C@H](C(N)=O)C(C)C)C(C)C)C(C)C)C(C)C (X6-[NMeV][NMeV][NMeV][NMeV]-NH2) | – | – | – | – | Activity (Leishmania donovani [3]): inactive
23 | C=CCCCCC(=O)N(C)[C@H](C(=O)N(C)[C@H](C(=O)N(C)[C@H](C(=O)N(C)[C@@H](C)C(=O)N(C)[C@@H](Cc1ccccc1)C(=O)O)C(C)C)C(C)C)C(C)C (X4-[NMeV][NMeV][NMeV][NMeA][NMeF]-OH) | – | < 4.85 | < 4.15 | – | –
24 | CC1CS(=O)(=O)CCN1/N=C/c1ccc([N+](=O)[O-])o1 (stereo not given) [NIFURTIMOX] | – | – | – | – | IC50 (Trypanosoma cruzi [6]): 3 µg/mL (≈ 10.4 µM)
25 | C[C@@H]1[C@H](O)[C@@H](C)/C=C/C=C/C=C/C=C/C=C/C=C/C=C/[C@H](O[C@@H]2O[C@H](C)[C@@H](O)[C@H](N)[C@@H]2O)C[C@@H]2O[C@](O)(C[C@@H](O)C[C@@H](O)[C@H](O)CC[C@@H](O)C[C@@H](O)CC(=O)O[C@H]1C)C[C@H](O)[C@H]2C(=O)O [AMPHOTERICIN B] | – | – | – | 0.08 | –
